Results on six molecules are retold here after ChEMBL document CHEMBL1158367, “Cationic surfactants from lysine: synthesis, micellization and biological evaluation” (Eur J Med Chem, 2009).

Data set [1] concerns Staphylococcus epidermidis. The experiment in a line: Antimicrobial activity against Staphylococcus epidermidis after 24 hrs. It counts as functional. The essentials:
(§1)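 MIC by agar dilution: compound incorporated in nutrient agar at 0.1–256 µg/mL, with poorly soluble surfactants predissolved in minimal DMF and a DMF-matched solvent control. Plates were seeded with nutrient broth starter culture and incubated at 37 °C. Growth was scored visually after 24 h; test medium pH 6.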

Data set [2] has as its system Pseudomonas aeruginosa. The experiment in a line: Antimicrobial activity against Pseudomonas aeruginosa at […] after 24 hrs. Type of data set: functional, organism-based.
For data set [3], the system named is Bordetella bronchiseptica. Nature of the data set: Antimicrobial activity against Bordetella bronchiseptica at […] after 24 hrs. It counts as functional, organism-based.
The test system of data set [4] is Klebsiella aerogenes. Nature of the data set: Antimicrobial activity against Enterobacter aerogenes at […] after 24 hrs. It counts as functional, organism-based.
The test system of data set [5] is Micrococcus luteus. Nature of the data set: Antimicrobial activity against Micrococcus luteus after 24 hrs. It counts as functional. The essentials: as §1
Data set [6] deals with Enterococcus hirae. Nature of the data set: Antimicrobial activity against Enterococcus hirae after 24 hrs. It counts as functional. The essentials:
as §1

Data set [7] can be described thus: Toxicity against Daphnia magna after 24 hrs by immobility assay. The essentials: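 Daphnia magna acute test using laboratory-bred animals no older than 24 h. Medium pH 8.0, hardness 250 mg/L as CaCO3 (Ca/Mg 4/1), dark, 20 °C. Four groups of five per concentration, ten concentrations in geometric series. Immobility at 24 h plotted on log-probability paper; IC50 with 95% confidence ranges.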

The nature of data set [8]: Dissociation constant, pKa of the compound. Type of data set: physicochemical. The essentials:
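Apparent pKa calculated from pH measurements of surfactant solutions at concentrations that show antimicrobial activity.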

The nature of data set [9]: Critical micelle concentration by PGSE-NMR method. Type of data set: physicochemical. The essentials:
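Surfactant intradiffusion measured by PGSE-NMR, varying gradient strength, from alkyl-chain CH2 signal intensities, at 25 °C (50 °C for the palmitoyl analogue). CMC taken from fitting the two-site exchange model D_obs = p_mic·D_mic + (1−p_mic)·D_free to the descending part of D versus concentration.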

Data set [10] deals with Salmonella enterica subsp. enterica. Nature of the data set: Antimicrobial activity against Salmonella Typhimurium at […] after 24 hrs. It counts as functional, organism-based. The conditions noted are these: Salmonella enterica subsp. enterica serovar Typhimurium.
Data set [11] relates to Serratia marcescens. The experiment in a line: Antimicrobial activity against Serratia marcescens at […] after 24 hrs. Type of data set: functional, organism-based.
For data set [12], the system named is Bacillus subtilis. Nature of the data set: Antimicrobial activity against Bacillus subtilis after 24 hrs. It counts as functional. The essentials:
as §1

Data set [13] can be described thus: Toxicity in human erythrocytes assessed as hemolytic activity. It counts as cell-based, Erythrocyte. The essentials: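 Erythrocytes washed three times in isotonic phosphate saline with 10 mmol/L glucose, pH 7.4, then exposed to surfactant for 10 min at room temperature with shaking and centrifuged. Supernatant A540 compared with water-lysed total-haemolysis controls. HC50 read from percent haemolysis versus concentration plots.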

Data set [14] relates to Mycolicibacterium phlei. Nature of the data set: Antimicrobial activity against Mycobacterium phlei after 24 hrs. It counts as functional. The essentials: as §1
The subject of data set [15] is Escherichia coli. Nature of the data set: Antimicrobial activity against Escherichia coli after 24 hrs. It counts as functional. The essentials:
as §1

Data set [16] deals with Staphylococcus aureus. Nature of the data set: Antimicrobial activity against Staphylococcus aureus after 24 hrs. Type of data set: functional. The essentials:
as §1

For data set [17], the system named is Klebsiella pneumoniae. The experiment in a line: Antimicrobial activity against Klebsiella pneumoniae at […] after 24 hrs. Type of data set: functional, organism-based.
Data set [18] relates to Bacillus cereus. Nature of the data set: Antimicrobial activity against Bacillus cereus var. mycoides after 24 hrs. It counts as functional. The essentials:
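Agar dilution MIC: compounds incorporated into nutrient agar over 0.1–256 µg/mL; poorly soluble ones first dissolved in minimal DMF, then diluted into medium, with a DMF-supplemented solvent control. Inoculated from a nutrient broth starter culture to a final ca. 5 × […] CFU/mL. Incubated 24 h at 37 °C; growth scored visually against a compound-free control.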

Data set [19] concerns Candida albicans. The experiment in a line: Antimicrobial activity against Candida albicans at […] after 24 hrs. It counts as functional, organism-based.
Data set [20] deals with Escherichia coli. The experiment in a line: Antimicrobial activity against Escherichia coli at […] after 24 hrs. Type of data set: functional, organism-based.
In data set [21] the test system is Klebsiella pneumoniae. Nature of the data set: Antimicrobial activity against Klebsiella pneumoniae after 24 hrs. It counts as functional. The essentials:
as §1

Data set [22] deals with Bordetella bronchiseptica. The experiment in a line: Antimicrobial activity against Bordetella bronchiseptica after 24 hrs. Type of data set: functional. The essentials: as §1
The test system of data set [23] is Serratia marcescens. The experiment in a line: Antimicrobial activity against Serratia marcescens after 24 hrs. Type of data set: functional. The essentials:
as §1

The subject of data set [24] is Salmonella enterica subsp. enterica. The experiment in a line: Antimicrobial activity against Salmonella Typhimurium after 24 hrs. Type of data set: functional, Salmonella enterica subsp. enterica serovar Typhimurium. The essentials:
as §1

The subject of data set [25] is Klebsiella aerogenes. Nature of the data set: Antimicrobial activity against Enterobacter aerogenes after 24 hrs. It counts as functional. The essentials: as §1
Data set [26] has as its system Pseudomonas aeruginosa. Nature of the data set: Antimicrobial activity against Pseudomonas aeruginosa after 24 hrs. It counts as functional. The essentials: as §1
In data set [27] the test system is Candida albicans. Nature of the data set: Antimicrobial activity against Candida albicans after 24 hrs. It counts as functional. The essentials:
as §1

Converted amounts (≈) assume the structure as drawn. The source made the active and inactive calls. The calls are words filed in the database; no cut-off is given here.

One may read the MIC as the lowest concentration found to suppress growth. Low values mean inhibition by little substance, high ones a need for much substance. As a reminder, the IC50 is the midpoint of a concentration-inhibition curve. As a reminder, the pKa is the pH at which an ionisable group is half protonated. A lower pKa goes with a stronger acid or weaker base. Take `CCCCCCCCCCCCCC(=O)NCCCC[C@H](N)C(=O)OC.Cl`: the MIC in [1] turned out to be 157 µM; in data set [5], 157 µM; in [6] it was 157 µM; in data set [12] it was 157 µM; in data set [14] it was 78 µM; in data set [15], 157 µM. For the same molecule, the MIC in data set [16] and in data set [18] was 157 µM throughout. Besides, the outcome in data set [2], in [3], in data set [4], in data set [10], in [11] and in data set [17] was inactive. Moreover, the outcome in [19] was inactive. In addition, the IC50 in [7] is 7.3 µM; in data set [13], 1230 µM. The molecule further registered a pKa in [8] of 7.8. In data set [9], this molecule came in with a CMC of 1.6 mM.
In the case of `CCCCCCCCCCCCCCCC(=O)NCCCC[C@H](N)C(=O)OC.Cl`, the MIC in data set [1] came to 148 µM; in data set [5], 74 µM; in data set [6], 74 µM; in data set [12] it was 148 µM; in data set [14], 148 µM; in data set [16], 148 µM. This molecule yielded an MIC in data set [18] of 148 µM. Further, the result in data set [2], in data set [3], in data set [4], in data set [10], in [11] and in data set [17] was inactive. Moreover, the result in [20] and in data set [19] was inactive. Also, the CMC in [9] stood at 0.6 mM. Further, in [13], the IC50 was 1450 µM.
For the molecule hexadecyl trimethyl ammonium bromide, the MIC in data set [1] stood at 10 µM; in data set [21], 44 µM; in data set [5], 44 µM; in data set [12] it was 44 µM; in data set [22], 20 µM; in [15], 44 µM.
On to `CCCCCCCCCCCC(=O)N[C@@H](CCCCN)C(=O)OC`, for which the MIC amounted to 42 µM (≈ 14.4 µg/mL) in data set [1]; 85 µM (≈ 29.1 µg/mL) in data set [21]; 11 µM (≈ 3.77 µg/mL) in [5]; 338 µM (≈ 116 µg/mL) in [23]; 85 µM (≈ 29.1 µg/mL) in [24]; 42 µM (≈ 14.4 µg/mL) in [12]. Further, the MIC in [22] was determined as 42 µM (≈ 14.4 µg/mL); in [15], 42 µM (≈ 14.4 µg/mL); in data set [16], 85 µM (≈ 29.1 µg/mL); in data set [25] it was 157 µM (≈ 53.8 µg/mL); in [26], 169 µM (≈ 57.9 µg/mL). In addition, the IC50 in data set [13] was 199 µM.
As for `CCCCCCCCCCCC(=O)NCCCC[C@H](N)C(=O)OC.Cl`, the MIC was 169 µM in [1]; 338 µM in data set [21]; 338 µM in [5]; 338 µM in data set [6]; 338 µM in data set [12]; 169 µM in [14]. In addition, the MIC was determined as 169 µM in data set [15], 169 µM in data set [27], 338 µM in data set [16] and 169 µM in data set [18]. The outcome in [2], in [3], in [4], in [10] and in data set [11] was inactive. Moreover, the values for the IC50 in [7] and in [13] were 32 µM and 391 µM, respectively. The molecule also showed a pKa in data set [8] of 8.2. In addition, the CMC in data set [9] came to 5.5 mM.
Regarding `CCCCCCCCCCCC(=O)N[C@@H](CCCNC(=N)N)C(=O)OC`, the MIC was 20 µM (≈ 7.41 µg/mL) in [1]; 79 µM (≈ 29.3 µg/mL) in [21]; 39 µM (≈ 14.5 µg/mL) in [5]; 39 µM (≈ 14.5 µg/mL) in data set [6]; 315 µM (≈ 117 µg/mL) in data set [23]; 157 µM (≈ 58.2 µg/mL) in data set [24]. The MIC in [12] came out at 157 µM (≈ 58.2 µg/mL); in data set [22], 157 µM (≈ 58.2 µg/mL); in data set [14], 39 µM (≈ 14.5 µg/mL); in data set [15], 157 µM (≈ 58.2 µg/mL); in [27], 157 µM (≈ 58.2 µg/mL); in data set [16] it was 39 µM (≈ 14.5 µg/mL). Further, the MIC amounted to 157 µM (≈ 58.2 µg/mL) in [25], 157 µM (≈ 58.2 µg/mL) in data set [26] and 39 µM (≈ 14.5 µg/mL) in data set [18]. For the same molecule, the figures for the IC50 in [7] and in data set [13] were 36 µM and 150 µM, respectively.
